Among the data in the array DNA melting data of Ke et al. (doi:10.1101/2024.01.08.574731) are folding enthalpy and Tm values, retold here.

The nature of data set [1]: folding enthalpy; higher = less favourable; fluorescence melt of hairpins on a sequencing array, two-state fit. The settings on record: sodium 0.088 M. Summed up: (§1)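 Library hairpins on a sequenced MiSeq flow cell carried annealed Cy3 and quencher oligos, and their Cy3 fluorescence was imaged in 50 mM Na-HEPES pH 8.0 with 25 mM NaCl, in 2.5 °C steps up to 60 °C. Signals were normalised to Cy3 before quenching and to control constructs. Melting temperature and folding enthalpy were obtained from bootstrapped two-state fits, combined by inverse-variance weighting across four replicates, and the fitted temperatures were then raised by 9.35 °C to match UV melts.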

The nature of data set [2]: melting temperature; fluorescence melt of hairpins on a sequencing array, two-state fit, raised by 9.35 °C to match UV melts. Conditions: sodium 0.088 M. The procedure, abridged: as §1

In the case of GTGTGAGGAAACTTACAC ((((.((....)).)))), the folding enthalpy in data set [1] was -37.6 kcal/mol. Also, the Tm in data set [2] is 43.9 °C.

With GTGTGCCGAAAGGCCCAC (((.(((....))).))), the folding enthalpy in data set [1] is -25.3 kcal/mol. In data set [2], the Tm is 53.1 °C.

On to GTGTGCCGAAAGGCTCAC (((.(((....))).))), for which the folding enthalpy in data set [1] is -31.5 kcal/mol. Moreover, the Tm in data set [2] was 61.2 °C.

As for GTGTGCGAAAGCAAGCAC ((((((....)))..))), the folding enthalpy in data set [1] is -18.9 kcal/mol. Further, the Tm in data set [2] is 43.5 °C.

With GTGTGCGAAAGCACCCAC ((((((....)))..))), in data set [1], the folding enthalpy is -8.11 kcal/mol. In data set [2], the Tm is 39.3 °C.

Take GTGTGCGGAAACGTGCAC (((..((....))..))): the folding enthalpy in data set [1] is -38.2 kcal/mol. The Tm in data set [2] was 52.9 °C.

As to GTGTGGCGAAAGCCTCAC (((.(((....))).))), the folding enthalpy in data set [1] was -29.7 kcal/mol. In addition, the Tm in data set [2] was 58.9 °C.

With GTGTGTGGAAACACATAC ((.((((....)))).)), the folding enthalpy in data set [1] was -20.3 kcal/mol. Moreover, the Tm in data set [2] is 50 °C.

As for GTGTGTGGAAACACGCAC (((.(((....))).))), in data set [1], the folding enthalpy was -40 kcal/mol. Besides, the Tm in data set [2] was 58.7 °C.

Regarding GTGTGTGGAAACGCACAC (((((.(....).))))), in data set [1], the folding enthalpy is -36.2 kcal/mol. Besides, in data set [2], the Tm was 56.5 °C.

In the case of GTGTTACGAAAGTAGCAC (((.(((....))).))), the folding enthalpy in data set [1] is -35.7 kcal/mol. Further, the Tm in data set [2] turned out to be 53.9 °C.

On to GTGTTAGGAAACTGACAC ((((.((....)).)))), for which, in data set [1], the folding enthalpy was -33.8 kcal/mol. In data set [2], the Tm stood at 46.1 °C.

For the sequence GTGTTCCGAAAGGACAC (((.(((....)))))), the folding enthalpy in data set [1] was -32.8 kcal/mol. Also, in data set [2], the Tm was 53.8 °C.

As for GTGTTCGAAAGAAACCAC ((((((....)))..))), the folding enthalpy in data set [1] was -10.4 kcal/mol. For the same sequence, the Tm in data set [2] is 27.4 °C.

On to GTGTTCGAAAGAAAGCAC ((((((....)))..))), for which the folding enthalpy in data set [1] was -12.8 kcal/mol. The Tm in data set [2] is 27.5 °C.

As to GTGTTCGAAAGAAGGCAC ((((((....)))..))), in data set [1], the folding enthalpy is -22 kcal/mol. In addition, the Tm in data set [2] turned out to be 28.6 °C.

Regarding GTGTTCGCGAAAGCGCAC (((..(((....)))))), in data set [1], the folding enthalpy is -18.1 kcal/mol. In addition, in data set [2], the Tm stood at 45.2 °C.

Take GTGTTCGGAAACGAGCAC (((.(((....))).))): the folding enthalpy in data set [1] was -40.4 kcal/mol. In data set [2], the Tm came to 53.8 °C.

As for GTGTTCGGAAACGAGTAC ((..(((....)))..)), the folding enthalpy in data set [1] is -18.9 kcal/mol. Also, the Tm in data set [2] is 31.2 °C.

Consider GTGTTGACGAAAGTCCAC (((..(((....)))))), for which the folding enthalpy in data set [1] is -19.6 kcal/mol. The Tm in data set [2] was 41.6 °C.

GTGTTGGGAAACCAATGC (..((((....))))..): the folding enthalpy in data set [1] was -25.2 kcal/mol. Besides, the Tm in data set [2] is 38 °C.

As for GTGTTGTCGAAAGACCAC (((..(((....)))))), the folding enthalpy in data set [1] is -21.6 kcal/mol. Also, the Tm in data set [2] was 42.4 °C.

For GTGTTTCGAAAGAAGCAC (((.(((....))).))), the folding enthalpy in data set [1] was -38.1 kcal/mol. The Tm in data set [2] was 51 °C.

Take GTGTTTGGAAACGAACAC (((((.(....).))))): the folding enthalpy in data set [1] is -35.8 kcal/mol. Further, in data set [2], the Tm worked out at 49.5 °C.

As to GTTAAACGAAAGTTAAAC (((.(((....))).))), the folding enthalpy in data set [1] was -17.7 kcal/mol. Also, in data set [2], the Tm is 34.2 °C.

GTTAAAGGAAACTTTAAC (((((((....))))))): the folding enthalpy in data set [1] was -34.6 kcal/mol. Besides, the Tm in data set [2] came out at 46.6 °C.

As for GTTAAGACGAAAGTCAAC (((..(((....)))))), the folding enthalpy in data set [1] is -11.8 kcal/mol. Moreover, in data set [2], the Tm came out at 30.1 °C.

In the case of GTTAATCGAAAGATAAAC (((.(((....))).))), the folding enthalpy in data set [1] is -20.7 kcal/mol. Besides, in data set [2], the Tm is 31.6 °C.

For the sequence GTTAATGGAAACATTAGC (.(((((....))))).), the folding enthalpy in data set [1] was -20.7 kcal/mol. Also, in data set [2], the Tm turned out to be 34.8 °C.

As to GTTACCCGAAAGGGCAAC (((.(((....))).))), the folding enthalpy in data set [1] was -24.4 kcal/mol. For the same sequence, the Tm in data set [2] was 47.3 °C.

Consider GTTACCCGAAAGGGGAAC (((.(((....))).))), for which the folding enthalpy in data set [1] is -32.2 kcal/mol. Further, the Tm in data set [2] was 61.5 °C.

With GTTACCGAAAGGTATAAC ((((((....)))..))), in data set [1], the folding enthalpy was -11.7 kcal/mol. Also, the Tm in data set [2] was found to be 31.1 °C.

In the case of GTTACCGAAAGGTGCAAC ((((((....)))..))), the folding enthalpy in data set [1] was -8.88 kcal/mol. For the same sequence, in data set [2], the Tm came out at 27.3 °C.

For GTTACCGGAAACGATAAC ((((.((....)).)))), the folding enthalpy in data set [1] is -26.6 kcal/mol. In addition, in data set [2], the Tm was determined as 36.1 °C.

Take GTTACCGGAAACGGCAAC (((.(((....))).))): the folding enthalpy in data set [1] was -24.6 kcal/mol. Also, the Tm in data set [2] stood at 44 °C.

Take GTTACCGGAAACGGTAGC (.(((((....))))).): the folding enthalpy in data set [1] was -18.9 kcal/mol. Also, the Tm in data set [2] is 50.4 °C.

For GTTACGCGAAAGCGCAAC (((.(((....))).))), the folding enthalpy in data set [1] was -19.4 kcal/mol. Besides, the Tm in data set [2] came to 49.3 °C.
